# In ChEMBL document CHEMBL4680093 (J Med Chem, 2016):
# Columns and labels:
# [1] = In-vivo inhibition of 11beta-HSD1 activity in C57BL/6 mouse epididymal fat assessed as reduction in cortisone to-cortisol conversion at 3 mg/kg, po measured after 6 hrs by ELISA; format: functional; conditions: C57BL/6, Epididymal fat pad
# Summary of the method: (§1)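 Male C57BL/6 mice dosed orally once at 3, 10 or 30 mg/kg in sterile water containing 0.5% methylcellulose and 1% Tween80, then sacrificed at 2 or 6 h. Liver and epididymal fat pads incubated ex vivo in culture medium containing cortisone. Cortisol formed was measured by ELISA and reported as % inhibition versus vehicle.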
# [2] = In-vivo inhibition of 11beta-HSD1 activity in C57BL/6 mouse liver assessed as reduction in cortisone to-cortisol conversion at 3 mg/kg, po measured after 6 hrs by ELISA; format: functional; conditions: C57BL/6, Liver; summary of the method: as §1
# Cytochrome P450 2C19 = Cytochrome P450 2C19 (Homo sapiens, UniProt P33261); assay: Inhibition of CYP2C19 in pooled human liver microsomes using mephenytoin as substrate in presence of NADPH incubated for 10 mins by LC-MS/MS analysis
# Chain of Cytochrome P450 2C19 (P33261 whole entry): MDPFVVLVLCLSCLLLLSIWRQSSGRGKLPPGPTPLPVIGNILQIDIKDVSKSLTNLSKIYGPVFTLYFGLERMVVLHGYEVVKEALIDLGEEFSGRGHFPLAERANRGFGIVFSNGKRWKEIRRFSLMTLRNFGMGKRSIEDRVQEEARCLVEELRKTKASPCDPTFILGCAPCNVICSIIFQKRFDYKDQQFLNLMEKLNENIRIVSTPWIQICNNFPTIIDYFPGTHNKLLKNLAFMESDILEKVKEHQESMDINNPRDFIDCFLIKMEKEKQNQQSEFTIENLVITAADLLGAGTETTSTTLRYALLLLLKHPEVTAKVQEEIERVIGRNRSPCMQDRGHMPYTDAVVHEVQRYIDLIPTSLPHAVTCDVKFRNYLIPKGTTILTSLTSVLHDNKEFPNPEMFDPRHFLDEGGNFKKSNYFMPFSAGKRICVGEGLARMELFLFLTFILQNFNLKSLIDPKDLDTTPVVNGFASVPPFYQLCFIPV
# Glucocorticoid receptor = target: T1, Glucocorticoid receptor (Homo sapiens, UniProt P04150); assay: Antagonist activity at glucocorticoid receptor (unknown origin)
# T1 sequence (P04150 whole entry): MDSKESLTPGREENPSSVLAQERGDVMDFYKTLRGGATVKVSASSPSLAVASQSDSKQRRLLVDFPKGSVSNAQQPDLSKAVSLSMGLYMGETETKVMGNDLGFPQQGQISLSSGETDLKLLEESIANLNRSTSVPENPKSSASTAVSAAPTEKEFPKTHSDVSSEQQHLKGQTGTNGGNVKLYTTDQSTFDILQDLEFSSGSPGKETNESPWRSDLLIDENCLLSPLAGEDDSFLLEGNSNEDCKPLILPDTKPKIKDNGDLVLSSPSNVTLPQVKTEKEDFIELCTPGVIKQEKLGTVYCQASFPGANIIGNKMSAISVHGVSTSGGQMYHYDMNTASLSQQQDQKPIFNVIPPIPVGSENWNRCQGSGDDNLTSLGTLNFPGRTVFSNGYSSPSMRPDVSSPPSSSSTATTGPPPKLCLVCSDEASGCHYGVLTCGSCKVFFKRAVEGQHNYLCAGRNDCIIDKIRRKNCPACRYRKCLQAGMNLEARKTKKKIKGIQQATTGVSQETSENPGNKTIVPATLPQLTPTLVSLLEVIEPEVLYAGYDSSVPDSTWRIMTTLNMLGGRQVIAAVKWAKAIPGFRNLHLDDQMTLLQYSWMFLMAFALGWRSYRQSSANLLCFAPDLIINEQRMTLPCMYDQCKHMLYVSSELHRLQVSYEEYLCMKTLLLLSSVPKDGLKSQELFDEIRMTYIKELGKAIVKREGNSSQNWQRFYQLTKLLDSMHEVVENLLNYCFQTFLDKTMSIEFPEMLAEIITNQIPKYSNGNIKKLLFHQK
# [3] = target: T2, Mineralocorticoid receptor (Homo sapiens, UniProt P08235); assay: Agonist activity at mineralocorticoid receptor (unknown origin)
# T2 sequence (P08235 whole entry): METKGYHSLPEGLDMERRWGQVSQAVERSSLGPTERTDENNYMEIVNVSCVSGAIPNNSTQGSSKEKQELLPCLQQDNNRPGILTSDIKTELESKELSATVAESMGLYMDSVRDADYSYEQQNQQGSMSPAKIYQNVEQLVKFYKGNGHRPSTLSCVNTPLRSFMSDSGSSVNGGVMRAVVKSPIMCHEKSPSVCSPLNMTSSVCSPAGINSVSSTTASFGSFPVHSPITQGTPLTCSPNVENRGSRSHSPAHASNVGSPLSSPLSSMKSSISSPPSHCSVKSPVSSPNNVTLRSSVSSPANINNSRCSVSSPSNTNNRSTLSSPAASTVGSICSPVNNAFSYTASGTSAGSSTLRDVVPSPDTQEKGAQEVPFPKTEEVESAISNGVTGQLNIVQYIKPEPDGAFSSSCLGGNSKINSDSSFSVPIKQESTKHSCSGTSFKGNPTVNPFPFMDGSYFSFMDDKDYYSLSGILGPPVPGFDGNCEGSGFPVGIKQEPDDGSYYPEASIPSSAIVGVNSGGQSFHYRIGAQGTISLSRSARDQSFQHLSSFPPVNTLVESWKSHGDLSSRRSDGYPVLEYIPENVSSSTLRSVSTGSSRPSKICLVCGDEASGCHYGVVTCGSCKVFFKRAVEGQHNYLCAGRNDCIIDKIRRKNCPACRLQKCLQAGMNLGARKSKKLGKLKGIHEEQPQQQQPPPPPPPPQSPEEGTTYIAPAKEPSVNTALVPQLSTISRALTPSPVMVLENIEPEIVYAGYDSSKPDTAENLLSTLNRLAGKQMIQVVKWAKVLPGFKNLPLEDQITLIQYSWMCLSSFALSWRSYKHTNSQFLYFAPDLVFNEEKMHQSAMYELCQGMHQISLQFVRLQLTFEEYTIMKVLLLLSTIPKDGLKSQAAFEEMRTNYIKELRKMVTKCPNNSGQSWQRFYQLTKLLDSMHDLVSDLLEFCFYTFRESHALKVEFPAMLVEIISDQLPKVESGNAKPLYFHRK
# [4] = Clearance in mouse at 1 mg/kg, iv; format: ADME, organism-based; conditions: in vivo
# [5] = Volume of distribution at steady state in rat at 1 mg/kg, iv; format: ADME, organism-based; conditions: in vivo, read-out: Vdss
# Summary of the method: (§2)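 Single-dose PK study. The iv dose was given in 10% hydroxypropyl-β-cyclodextrin and the oral dose in 0.5% methylcellulose/1% Tween80. Mouse and rat received 1 mg/kg iv and 5 mg/kg po. Dog received 0.5 mg/kg iv and 4 mg/kg po. CL, Vss, t1/2, AUC, Cmax, tmax and F were derived.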
# [6] = Half life in mouse at 1 mg/kg, iv; format: ADME, organism-based; conditions: in vivo
# [7] = Half life in dog at 0.5 mg/kg, iv; format: ADME, organism-based, Canis lupus familiaris; conditions: in vivo
# [8] = Cmax in dog at 4 mg/kg, po; format: ADME, organism-based, Canis lupus familiaris; set-up: route oral, dose 4 mg/kg; conditions: in vivo
# [9] = Oral bioavailability in mouse at 5 mg/kg; format: ADME, organism-based; conditions: in vivo; summary of the method: as §2
# [10] = Drug level in mouse plasma at 10 mg/kg, po measured after 2 hrs post dose; format: ADME, organism-based; conditions: in vivo
# Summary of the method: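 C57BL/6 mice given a single oral 10 mg/kg dose in 0.5% methylcellulose plus 1% Tween80. Sacrifice at 2 h post-dose, with collection of brain, liver, adipose and plasma. Compound concentration expressed as nmol/g, along with tissue/plasma ratio.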
# [11] = Ratio of drug level in liver to plasma of mouse at 10 mg/kg, po measured after 2 hrs post dose; format: ADME, organism-based
# Summary of the method: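 C57BL/6 mice received a single oral dose of 10 mg/kg in 0.5% methylcellulose/1% Tween80. Animals were sacrificed 2 h post-dose. Compound was measured in brain, liver, adipose and plasma (nmol/g), and tissue/plasma ratios were calculated.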
# [12] = Reduction in HbA1c level in C57BL/6-Lep^ob (ob/ob) mouse at 20 mg/kg, po dosed once daily for 25 days relative to control; format: functional; set-up: scale not given: the % may be the effect or the level left; conditions: time 25 day
# Summary of the method: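 Eight-week-old male ob/ob mice were dosed orally once daily for 25 days with vehicle (sterile water, 0.5% methylcellulose, 1% Tween80), test compound 20 mg/kg, metformin 300 mg/kg, or the combination. Baseline postprandial glucose and HbA1c were checked from tail-vein blood. Changes in HbA1c and non-fasting blood glucose were expressed relative to the vehicle group.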
compound,measurement,setting,value
C[C@@H]1CN(c2ccc(S(C)(=O)=O)cc2F)CCN1c1nccc(C(=O)NC2C3CC4CC2CC(O)(C4)C3)n1 (some centres undefined),inhibition in vivo at 3 mg/kg,[1],84%
same,inhibition in vivo at 3 mg/kg,[2],71%
same,IC50,Cytochrome P450 2C19,> 10 µM
same,EC50,Glucocorticoid receptor,> 5 µM
same,EC50,[3],> 5 µM
same,clearance,[4],7 mL/min/kg
same,Vd,[5],2.1 L/kg
same,half-life,[6],1.7 h
same,half-life,[7],4.7 h
same,Cmax,[8],1120 ng/mL
same,bioavailability,[9],96%
same,Cp,[10],10.6 nmol/g
same,Kp at 2 h,[11],2.94
same,Activity,[12],1.2%
